Laboratory results: paper PMC5890913 (Cancer research, 2017)

What was measured:
[1] = test system: PSA and FKBP5 gene expression in LNCaP cells; test: AR-target gene expression; assay type: cell-based; details: 0.1 nM R1881, 24 hours
LNCaP cells = test: LNCaP cell proliferation; assay type: cell-based; details: 0.1 nM R1881, 6 days
22RV1 xenograft = 22RV1 xenograft in castrated NSG mice; assay type: in vivo
[2] = test system: AR recruitment to PSA enhancer ARE; test: ChIP: AR recruitment to the PSA enhancer ARE in LNCaP cells; assay type: cell-based; details: 10 μM pre-treatment 30 minutes, 0.1 nM R1881 2 hours
AR = details: no reference given; cited from earlier work
[3] = molecular target: T1, progesterone receptor (PR) (Homo sapiens, UniProt P06401); test: PR transactivation in HEK-293 cells; assay type: cell-based; details: HEK-293, progesterone
T1 sequence (P06401 1-933): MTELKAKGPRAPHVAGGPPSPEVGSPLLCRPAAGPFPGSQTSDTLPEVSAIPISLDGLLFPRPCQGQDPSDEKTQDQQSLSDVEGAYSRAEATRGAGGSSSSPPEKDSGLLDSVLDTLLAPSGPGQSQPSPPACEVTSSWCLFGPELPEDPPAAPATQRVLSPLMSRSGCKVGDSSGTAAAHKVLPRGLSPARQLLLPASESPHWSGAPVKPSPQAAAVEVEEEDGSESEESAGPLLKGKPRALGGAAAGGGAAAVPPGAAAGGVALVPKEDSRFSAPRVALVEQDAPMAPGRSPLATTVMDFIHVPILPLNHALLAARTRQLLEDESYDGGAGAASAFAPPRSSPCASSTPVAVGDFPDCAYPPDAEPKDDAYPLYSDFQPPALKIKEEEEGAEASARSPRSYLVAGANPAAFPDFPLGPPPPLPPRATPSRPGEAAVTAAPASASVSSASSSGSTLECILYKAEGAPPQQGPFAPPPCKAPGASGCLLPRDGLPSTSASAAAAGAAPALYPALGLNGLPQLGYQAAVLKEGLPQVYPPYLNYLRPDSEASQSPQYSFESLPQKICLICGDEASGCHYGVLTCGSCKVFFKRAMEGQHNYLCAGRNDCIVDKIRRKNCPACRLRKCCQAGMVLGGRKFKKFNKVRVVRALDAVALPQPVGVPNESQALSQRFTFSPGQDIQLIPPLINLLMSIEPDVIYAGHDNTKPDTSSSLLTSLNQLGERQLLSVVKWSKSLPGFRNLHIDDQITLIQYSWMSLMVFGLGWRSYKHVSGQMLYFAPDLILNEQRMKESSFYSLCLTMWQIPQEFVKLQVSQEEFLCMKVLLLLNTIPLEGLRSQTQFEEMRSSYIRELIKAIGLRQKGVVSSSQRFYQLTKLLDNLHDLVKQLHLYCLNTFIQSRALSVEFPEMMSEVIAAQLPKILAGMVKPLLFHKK

[4] = test system: F876L-AR in LNCaP-EnzR cells; test: PSA expression in enzalutamide-resistant LNCaP-EnzR cells; assay type: cell-based; details: F876L mutant, 0.1 nM R1881
AR-FL in AD1 cells = test: AR full length protein level by Western blot in AD1 cells; assay type: cell-based; details: 24 hours
Outline: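 AD1 cells expressing full-length AR were kept for 2 days in medium containing charcoal-stripped serum, then treated for 24 hours. Protein was extracted and Western blotted for AR using the N-terminal AR-N20 antibody, with actin as the loading control.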

[5] = test system: FKBP5 expression in 22RV1 cells; test: AR-V7-dependent FKBP5 expression in 22RV1 cells; assay type: cell-based; details: 22RV1, charcoal stripped serum, 48 hours
[6] = test system: Pr-3001 patient-derived xenograft; test: Patient-derived xenograft Pr-3001 in castrated NSG mice; assay type: in vivo; details: over the course of 14 days
Outline: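 The CRPC patient specimen was collected in RPMI with penicillin/streptomycin and fungizone, minced, digested with collagenase for 2 hours and washed in serum-free medium. It was implanted subcutaneously as 1 mm³ fragments in castrated NSG mice, n=8–10 per group. At 100–200 mm³, mice were randomized to vehicle or test compound, and tumor volume was measured thrice weekly.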

panel of kinases = test: Cross-reactivity with a panel of kinases; assay type: biochemical
PR in T47D cells = molecular target: T2, PR in T47D cells (Homo sapiens, UniProt P06401); test: PR protein level by Western blot in T47D cells; assay type: cell-based
T2 sequence (P06401 1-933): T1 sequence (P06401 1-933)
Outline: (§1)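 T47D breast cancer cells were plated in growth medium and treated with a range of test compound doses. PR, ER and actin levels were read by Western blot, with actin as the loading control.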

ER in T47D cells = ER in T47D cells (Homo sapiens, UniProt P03372); test: ER protein level by Western blot in T47D cells; assay type: cell-based
Outline: as §1

[7] = molecular target: T3, glucocorticoid receptor (GR) in PC-3 cells (Homo sapiens, UniProt P04150); test: GR protein level in transiently transfected PC-3 cells; assay type: cell-based; details: transient transfection
T3 sequence (P04150 1-777): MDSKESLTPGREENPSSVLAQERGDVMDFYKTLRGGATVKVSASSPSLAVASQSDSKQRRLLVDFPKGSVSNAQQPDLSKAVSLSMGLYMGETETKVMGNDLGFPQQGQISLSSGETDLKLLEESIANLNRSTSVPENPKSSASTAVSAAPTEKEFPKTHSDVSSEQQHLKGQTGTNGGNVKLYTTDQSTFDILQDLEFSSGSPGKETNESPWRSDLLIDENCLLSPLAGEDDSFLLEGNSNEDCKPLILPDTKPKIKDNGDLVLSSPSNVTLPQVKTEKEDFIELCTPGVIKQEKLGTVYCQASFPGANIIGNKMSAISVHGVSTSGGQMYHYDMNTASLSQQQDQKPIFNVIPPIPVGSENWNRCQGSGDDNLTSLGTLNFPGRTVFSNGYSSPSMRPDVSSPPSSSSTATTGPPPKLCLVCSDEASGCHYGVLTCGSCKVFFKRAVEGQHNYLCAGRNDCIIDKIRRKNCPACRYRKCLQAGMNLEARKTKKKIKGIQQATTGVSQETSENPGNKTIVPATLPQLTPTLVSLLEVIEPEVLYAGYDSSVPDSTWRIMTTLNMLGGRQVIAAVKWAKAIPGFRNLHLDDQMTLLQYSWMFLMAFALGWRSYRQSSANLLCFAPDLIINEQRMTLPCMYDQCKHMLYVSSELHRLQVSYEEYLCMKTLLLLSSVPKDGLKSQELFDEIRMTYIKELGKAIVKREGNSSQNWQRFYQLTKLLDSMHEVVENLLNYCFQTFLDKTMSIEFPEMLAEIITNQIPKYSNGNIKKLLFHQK

[8] = test system: NDRG1 and MT2A pre-mRNAs in LNCaP cells; test: Early induction of NDRG1 and MT2A pre-mRNAs in LNCaP cells; assay type: cell-based; details: 10 μM, 0.1 nM R1881

Chain of ER in T47D cells (P03372 whole entry): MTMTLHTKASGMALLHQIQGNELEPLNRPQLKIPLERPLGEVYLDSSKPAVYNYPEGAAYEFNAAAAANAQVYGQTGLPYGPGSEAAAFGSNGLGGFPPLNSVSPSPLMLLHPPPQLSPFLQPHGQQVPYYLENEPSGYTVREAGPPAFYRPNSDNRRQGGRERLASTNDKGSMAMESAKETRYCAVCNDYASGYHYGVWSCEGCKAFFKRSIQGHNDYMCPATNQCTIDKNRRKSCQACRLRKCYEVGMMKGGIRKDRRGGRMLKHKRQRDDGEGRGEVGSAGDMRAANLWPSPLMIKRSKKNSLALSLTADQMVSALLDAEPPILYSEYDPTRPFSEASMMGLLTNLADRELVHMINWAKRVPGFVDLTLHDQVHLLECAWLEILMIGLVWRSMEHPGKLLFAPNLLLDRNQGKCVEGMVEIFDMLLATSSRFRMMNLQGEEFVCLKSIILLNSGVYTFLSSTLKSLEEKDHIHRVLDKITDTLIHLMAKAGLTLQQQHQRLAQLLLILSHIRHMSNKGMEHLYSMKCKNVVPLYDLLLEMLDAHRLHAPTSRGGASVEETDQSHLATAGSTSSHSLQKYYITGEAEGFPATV

## C[C@@](O)(Cn1ccc2cc(F)ccc21)C(=O)Nc1ccc(C#N)c(C(F)(F)F)c1 [(R)-UT-155]
[1]
  inhibition of R1881-induced FKBP5 expression: at concentrations comparable to that observed with UT-155
LNCaP cells
  inhibition of LNCaP proliferation: inhibited the proliferation of LNCaP cells

## CNC(=O)c1ccc(N2C(=S)N(c3ccc(C#N)c(C(F)(F)F)c3)C(=O)C2(C)C)cc1F [enzalutamide, reference compound]
22RV1 xenograft; 30 mg/kg/day s.c.
  effect on growth of 22RV1 tumors: no effect
[2]
  inhibition of AR recruitment to the ARE on the PSA enhancer: inhibited

## COc1ccc(/C=C/C(=O)/C=C(O)/C=C/c2ccc(OC)c(OC)c2)cc1OC [ASC-J9]
AR
  concentrations inducing AR degradation: greater than 10 μM

## C[C@](O)(Cn1ccc2cc(F)ccc21)C(=O)Nc1ccc(C#N)c(C(F)(F)F)c1 [UT-155]
[3]
  inhibition of PR transactivation: at concentration comparable to that of the AR
[4]
  inhibition of PSA expression in LNCaP-EnzR: inhibited the expression of PSA
AR-FL in AD1 cells
  effect on AR expression in AD1 cells: reduces AR expression
[5]
  inhibition of AR-V7-dependent FKBP5 expression: inhibited
22RV1 xenograft; 100 mg/kg/day s.c.
  inhibition of 22RV1 xenograft growth: 53%
[6]
  inhibition of Pr-3001 growth: 40–60%
Panel of kinases
  inhibition of kinase activity: no significant inhibition
PR in T47D cells
  effect on PR protein levels: no effect
ER in T47D cells
  effect on ER protein levels: no effect
[7]
  effect on GR protein levels: no effect on GR
[2]
  inhibition of AR recruitment to the ARE on the PSA enhancer: failed to inhibit
[8]
  inhibition of R1881-dependent increase in NDRG1 and MT2A pre-mRNAs at 1 and 2 hours: failed to inhibit
